# Experiments:
# [1] = Cytotoxicity against HEL cells assessed as growth inhibition after 3 days by coulter counter method; type: toxicity, cell-based; conditions: human; for CC50 at 72 h: HEL cells; for CC50: hel, 72 h
# Procedure, shortened: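 HEL cells were seeded at 5×10^3 cells/well and allowed to grow for 24 h. Medium with varying compound concentrations was then added, and cells were incubated for 3 days at 37 °C before counting with a Coulter counter.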
# [2] = Cytotoxicity against HEL cells assessed as alteration of cell morphology after 3 days by microscopic method; type: toxicity, cell-based; conditions: human
# Procedure, shortened: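 HEL cultures were exposed to compound at varying concentrations. Cytotoxicity was recorded as the minimum cytotoxic concentration, the lowest concentration giving a microscopically detectable alteration of cell morphology.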
# Human alphaherpesvirus 2 = assay: Antiviral activity against Herpes simplex virus 2 G infected in HEL cells assessed as inhibition of virus plaque formation; type: functional, cell-based; conditions: Human alphaherpesvirus 2, strain G
# Human alphaherpesvirus 1 [3] = assay: Antiviral activity against Herpes simplex virus 1 KOS infected in HEL cells assessed as inhibition of virus plaque formation; type: functional, cell-based; conditions: Human alphaherpesvirus 1, KOS
# Human betaherpesvirus 5 [4] = assay: Antiviral activity against Human cytomegalovirus Davis infected in HEL cells assessed as inhibition of virus plaque formation; type: functional, cell-based; conditions: Human betaherpesvirus 5, Davis
# Human alphaherpesvirus 3 [5] = assay: Antiviral activity against thymidine kinase deficient Varicella-Zoster virus 07-1 infected in HEL cells assessed as inhibition of virus plaque formation; type: functional, cell-based; conditions: Human alphaherpesvirus 3, 07-1, HEL
# Procedure, shortened: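 Confluent HEL fibroblast monolayers were infected with 20 PFU of TK⁻ VZV strain 07-1 and incubated with varying compound concentrations. Plaques were recorded once plaque formation reached completion in untreated infected controls.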
# Human alphaherpesvirus 3 [6] = assay: Antiviral activity against thymidine Kinase expressing Varicella-Zoster virus OKA infected in HEL cells assessed as inhibition of virus plaque formation; type: functional, cell-based; conditions: Human alphaherpesvirus 3, OKA
# Procedure, shortened: (§1)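 Confluent HEL cell monolayers were infected with 20 PFU of VZV and incubated with varying compound concentrations. Plaques were scored once plaque formation was complete in untreated infected controls.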
# Human alphaherpesvirus 1 [7] = assay: Antiviral activity against thymidine kinase-deficient acyclovir-resistant Herpes simplex virus 1 KOS infected in HEL cells assessed as inhibition of virus plaque formation; type: functional, cell-based; conditions: Human alphaherpesvirus 1, KOS
# Human alphaherpesvirus 3 [8] = assay: Antiviral activity against thymidine kinase deficient Varicella-Zoster virus YS-R infected in HEL cells assessed as inhibition of virus plaque formation; type: functional, cell-based; conditions: Human alphaherpesvirus 3, YS-R; procedure, shortened: as §1
# Human betaherpesvirus 5 [9] = assay: Antiviral activity against Human cytomegalovirus AD169 infected in HEL cells assessed as inhibition of virus plaque formation; type: functional, cell-based; conditions: Human betaherpesvirus 5, AD169, HEL
Compound,CC50 at 72 h [1],MCC at 72 h [2],EC50 (Human alphaherpesvirus 2),EC50 (Human alphaherpesvirus 1 [3]),CC50 [1],EC50 (Human betaherpesvirus 5 [4]),EC50 (Human alphaherpesvirus 3 [5]),EC50 (Human alphaherpesvirus 3 [6]),EC50 (Human alphaherpesvirus 1 [7]),EC50 (Human alphaherpesvirus 3 [8]),EC50 (Human betaherpesvirus 5 [9])
Nc1nc2c(ncn2COCCO)c(=O)[nH]1 [ACYCLOVIR],191 to 224 µM,250 to 440 µM,,,,,,,,,
Nc1ccn(C[C@@H](CO)OCP(=O)(O)O)c(=O)n1 [CIDOFOVIR],,> 250 µM,0.7 µM,0.4 µM,,,,,,,
CC(=O)N(CCc1ccc(-c2ccccc2)cc1)CCc1cn(C)c2ccccc12,,20 to 35 µM,> 100 µM,> 100 µM,31 to 39 µM,> 4 µM,1.7 to 3.1 µM,2.5 to 3.6 µM,> 100 µM,2.1 µM,
CC(=O)N(CCc1cn(C)c2ccccc12)c1cccc2ccccc12,,100 µM,,,,,> 20 µM,> 20 µM,,,
CCCn1cc(CNCCc2ccc(-c3ccccc3)cc2)c2cc(CNc3ccc(Cl)cc3)ccc21,,20 µM,> 4 µM,> 4 µM,9.7 µM,> 4 µM,> 4 µM,> 4 µM,> 4 µM,,
Cn1cc(CCNCc2ccc(Cl)cc2)c2ccccc21,,20 µM,> 20 µM,> 20 µM,22 µM,> 20 µM,> 4 µM,> 4 µM,> 20 µM,,> 20 µM
CC(=O)N(CCc1cn(C)c2ccccc12)Cc1ccc(-c2ccccc2)cc1,,100 µM,,,,,> 20 µM,> 20 µM,,,
CCCn1cc(CN2CCCCC2)c2ccccc21,,> 100 µM,> 100 µM,> 100 µM,> 100 µM,> 4 µM,> 100 µM,> 100 µM,> 100 µM,,> 4 µM
CC(=O)N(CCc1cn(C)c2ccccc12)Cc1ccc2ccccc2c1,,20 µM,,,,,> 4 µM,> 4 µM,,,
CCCn1cc(CN2CCCCC2)c2cc(CNc3ccc(Cl)cc3)ccc21,,20 µM,> 20 µM,> 20 µM,15 µM,> 4 µM,> 4 µM,> 4 µM,> 20 µM,,
CC(=O)N(CCc1cn(C)c2ccccc12)c1ccc2ccccc2c1,,20 µM,,,,,> 4 µM,> 4 µM,,,
COC(=O)c1ccc(CNCCc2cn(Cc3ccc(-c4ccccc4)cc3)c3ccccc23)cc1,,20 µM,> 100 µM,> 100 µM,7.3 µM,> 4 µM,> 4 µM,,> 100 µM,> 4 µM,> 4 µM
CCCn1cc(CN2CCCCC2)c2cc(NC(=O)c3ccccc3)ccc21,,100 µM,> 100 µM,> 100 µM,31 µM,> 20 µM,> 20 µM,> 20 µM,> 100 µM,,
COc1ccc(CNCCc2cn(C)c3ccccc23)cc1,,100 µM,> 20 µM,> 20 µM,28 µM,> 20 µM,> 20 µM,> 20 µM,> 20 µM,,> 20 µM
Cn1cc(CCN(CCc2ccc(-c3ccccc3)cc2)C(=O)C2CCCCC2)c2ccccc21,,20 µM,,,,,> 4 µM,> 4 µM,,,
c1ccc(-c2ccc(Cn3cc(CN4CCCCC4)c4ccccc43)cc2)cc1,,20 µM,> 20 µM,> 20 µM,6.9 µM,> 4 µM,> 4 µM,> 4 µM,> 20 µM,,
Cn1cc(CCNc2ccc3ccccc3c2)c2ccccc21,,> 100 µM,> 100 µM,> 100 µM,41 µM,100 µM,> 100 µM,> 100 µM,> 100 µM,,76 µM
Cn1cc(CCN(CCc2ccc(-c3ccccc3)cc2)C(=O)c2ccccc2)c2ccccc21,,> 100 µM,,,,,20 µM,20 µM,,,
Cn1cc(CCN(CCc2ccc(-c3ccccc3)cc2)C(=O)OC(C)(C)C)c2ccccc21,,20 µM,,,,,> 4 µM,> 4 µM,,,
CCCn1cc(CNCCc2ccc(-c3ccccc3)cc2)c2ccccc21,,4 µM,> 100 µM,> 100 µM,1.7 µM,> 0.16 µM,> 0.8 µM,> 0.8 µM,> 100 µM,,
Cn1cc(CCN(CCc2ccc(-c3ccccc3)cc2)C(=O)CCN2CCOCC2)c2ccccc21,,20 µM,,,,,> 4 µM,> 4 µM,,,
CCCn1cc(C(=O)c2ccc(Cl)cc2)c2ccccc21,,> 100 µM,> 100 µM,> 100 µM,> 100 µM,> 100 µM,> 100 µM,> 100 µM,> 100 µM,,
Cn1cc(CCNCCc2ccc(-c3ccccc3)cc2)c2ccccc21,,> 4 µM,> 100 µM,> 100 µM,20 µM,> 4 µM,> 4 µM,,> 100 µM,,> 4 µM
Nc1nc(O)c2ncn(COC(CO)CO)c2n1 [GANCICLOVIR],,> 100 µM,,,,,,,,,
CC(=O)N(CCc1cn(C)c2ccccc12)Cc1ccc(Oc2ccccc2)cc1,,20 µM,,,,,> 4 µM,> 4 µM,,,
CC(=O)N(CCc1cn(C)c2ccccc12)Cc1cccc2ccccc12,,100 µM,,,,,> 20 µM,> 20 µM,,,
O=c1[nH]c(=O)n([C@H]2C[C@H](O)[C@@H](CO)O2)cc1/C=C/Br [BRIVUDINE],160 to 300 µM,250 to 300 µM,96 µM,,,,33 to 143 µM,0.019 to 0.035 µM,,,

# Reference: ChEMBL document CHEMBL3877247, “Identification of an indol-based derivative as potent and selective varicella zoster virus (VZV) inhibitor” (Eur J Med Chem, 2016)
